Measurements as given in ChEMBL document CHEMBL4387720, “Lead generation of 1,2-dithiolanes as exon 19 and exon 21 mutant EGFR tyrosine kinase inhibitors” (Bioorg Med Chem Lett, 2019).

What was measured:
[1] = molecular target: Epidermal growth factor receptor (Homo sapiens, UniProt P00533, L858R/T790M); experiment: Inhibition of human partial length EGFR L858R/T790M mutant (R669 to V1011 residues) expressed in mammalian expression system by competition binding assay based KinomeScan assay
Summary of the method: (§1)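 Competition binding against an immobilized active-site-directed ligand. Bound kinase is quantified by qPCR of its DNA tag. Kd values come from duplicate 11-point dose-response curves.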

[2] = molecular target: Epidermal growth factor receptor (Homo sapiens, UniProt P00533); experiment: Inhibition of probe binding to wild type EGFR (unknown origin) using rabbit reticulate lysate system after 1 hr by luminescence assay
[3] = molecular target: T1, Epidermal growth factor receptor (Homo sapiens, UniProt P00533, L858R)
NCI-H322M [4] = experiment: cells; format: functional; details: Homo sapiens, 48 h
[5] = Half life in rat liver microsomes; format: ADME, Microsome
[6] = Half life in rat hepatocytes; format: ADME, cell-based, Hepatocyte
Cytochrome P450 2C19 = Cytochrome P450 2C19 (Homo sapiens, UniProt P33261); experiment: Inhibition of CYP2C19 (unknown origin); format: ADME
MOLT-4 [7] = experiment: cells; format: functional; details: Homo sapiens, MOLT-4, 48 h
[8] = molecular target: T1, Epidermal growth factor receptor; experiment: Binding affinity to human partial length EGFR L858R mutant (R669 to V1011 residues) expressed in bacterial expression system by kinomescan assay
Summary of the method: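 Competition binding against an immobilized active-site-directed ligand; bound kinase quantified by qPCR of its DNA tag. Kd taken from duplicate 11-point dose-response curves.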

[9] = molecular target: Tyrosine-protein kinase Tec (Homo sapiens) (UniProt P42680); experiment: Inhibition of probe binding to TEC (unknown origin) using rabbit reticulate lysate system at 250 nM after 1 hr by luminescence assay relative to control
[10] = molecular target: T1, Epidermal growth factor receptor; experiment: Binding affinity to human partial length EGFR L858R mutant (R669 to V1011 residues) expressed in bacterial expression system under full equilibrating condition by scanKINETIC assay
Summary of the method: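 Binding kinetics are read from Kd values measured under four dose-response arms. Arm A is full equilibration. Arm B is equilibrate, then 3-fold dilution, then equilibrate. Arm C is partial equilibration. Arm D is predilution followed by full equilibration. Comparing the arms assesses reversibility of binding.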

CCRF-CEM = experiment: Therapeutic index, ratio of LC50 for human CCRF-CEM cells to GI50 for human CCRF-CEM cells; format: functional
Summary of the method: (§2)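 NCI-60 panel screen using five-dose response curves, each value an average of 2 experiments. […] The therapeutic index is calculated as LC50/GI50 for the same cell line.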

A549 [11] = experiment: Cytotoxicity against human A549 cells assessed as reduction in measured protein incubated for 48 hrs by SRB assay; format: functional; details: A549, 48 h, read-out: LC50 (the source's name)
Summary of the method: (§3)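 Tested in the NCI-60 panel with a five-dose response curve, each value the mean of 2 experiments.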

Cytochrome P450 2D6 = Cytochrome P450 2D6 (Homo sapiens, UniProt P10635); experiment: Inhibition of CYP2D6 (unknown origin); format: ADME
MOLT-4 [12] = experiment: Therapeutic index, ratio of LC50 for human MOLT4 cells to GI50 for human MOLT4 cells; format: functional; summary of the method: as §2
Cytochrome P450 3A4 = Cytochrome P450 3A4 (Homo sapiens, UniProt P08684); experiment: Inhibition of CYP3A4 (unknown origin); format: ADME
NCI-H460 [13] = experiment: cells; format: functional; details: Homo sapiens, NCI-H460, 48 h
NCI-H460 [14] = experiment: Cytotoxicity against human NCI-H460 cells assessed as reduction in measured protein incubated for 48 hrs by SRB assay; format: functional; details: NCI-H460, 48 h, read-out: LC50 (the source's name); summary of the method: as §3
[15] = molecular target: Tyrosine-protein kinase ITK/TSK (Homo sapiens) (UniProt Q08881); experiment: Inhibition of probe binding to ITK (unknown origin) using rabbit reticulate lysate system at 250 nM after 1 hr by luminescence assay relative to control
[16] = molecular target: Epidermal growth factor receptor (Homo sapiens, UniProt P00533, A750P/L747-E749DEL); experiment: Binding affinity to human partial length EGFR L747-E749del/A750P mutant expressed in bacterial expression system by KinomeScan assay; summary of the method: as §1
[17] = molecular target: Receptor tyrosine-protein kinase erbB-2 (Homo sapiens, UniProt P04626); experiment: Inhibition of probe binding to HER2 (unknown origin) using rabbit reticulate lysate system after 1 hr by luminescence assay
Summary of the method: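 Homogeneous competition binding in rabbit reticulocyte lysate with kinase expressed in the lysate. IC50 taken from a ten-point dose-response curve; value is the average of triplicate experiments.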

[18] = molecular target: Epidermal growth factor receptor (Homo sapiens, UniProt P00533, L747-S752DEL/P753S); experiment: Binding affinity to human partial length EGFR L747-S752del/P753S mutant expressed in bacterial expression system by KinomeScan assay; summary of the method: as §1
A549 [19] = experiment: Therapeutic index, ratio of LC50 for human A549 cells to GI50 for human A549 cells; format: functional
Summary of the method: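 NCI-60 panel cell growth assay. Five-point dose-response curves; each value is the average of 2 experiments. […] Therapeutic index is calculated as LC50/GI50.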

Cytochrome P450 2C9 = Cytochrome P450 2C9 (Homo sapiens, UniProt P11712); experiment: Inhibition of CYP2C9 (unknown origin); format: ADME
MOLT-4 [20] = experiment: Cytotoxicity against human MOLT4 cells assessed as reduction in measured protein incubated for 48 hrs by SRB assay; format: functional; details: MOLT-4, 48 h, read-out: LC50 (the source's name); summary of the method: as §3
[21] = molecular target: Cytoplasmic tyrosine-protein kinase BMX (Homo sapiens) (UniProt P51813); experiment: Inhibition of probe binding to BMX (unknown origin) using rabbit reticulate lysate system at 250 nM after 1 hr by luminescence assay relative to control
[22] = molecular target: Epidermal growth factor receptor (Homo sapiens, UniProt P00533, L747-T751DEL); experiment: Binding affinity to human partial length EGFR L747-T751del/Sins mutant expressed in bacterial expression system by KinomeScan assay; summary of the method: as §1
NCI-H322M [23] = experiment: Cytotoxicity against human NCI-H322M cells assessed as reduction in measured protein incubated for 48 hrs by SRB assay; format: functional; details: read-out: LC50 (the source's name); summary of the method: as §3
Cytochrome P450 2B6 = Cytochrome P450 2B6 (Homo sapiens, UniProt P20813); experiment: Inhibition of CYP2B6 (unknown origin); format: ADME
Cytochrome P450 2C8 = Cytochrome P450 2C8 (Homo sapiens, UniProt P10632); experiment: Inhibition of CYP2C8 (unknown origin); format: ADME
[24] = Half life in human liver microsomes; format: ADME, Microsome
[25] = Half life in rat S9 fraction; format: ADME, subcellular
[26] = Half life in human S9 fraction; format: ADME, subcellular
[27] = molecular target: Epidermal growth factor receptor (Homo sapiens, UniProt P00533, E746-A750DEL); experiment: Binding affinity to human partial length EGFR E746-A750 deletion mutant expressed in bacterial expression system by KinomeScan assay; summary of the method: as §1
Sequence of Epidermal growth factor receptor (Homo sapiens, UniProt P00533, E746-A750DEL) (P00533 whole entry E746-A750del, looked up): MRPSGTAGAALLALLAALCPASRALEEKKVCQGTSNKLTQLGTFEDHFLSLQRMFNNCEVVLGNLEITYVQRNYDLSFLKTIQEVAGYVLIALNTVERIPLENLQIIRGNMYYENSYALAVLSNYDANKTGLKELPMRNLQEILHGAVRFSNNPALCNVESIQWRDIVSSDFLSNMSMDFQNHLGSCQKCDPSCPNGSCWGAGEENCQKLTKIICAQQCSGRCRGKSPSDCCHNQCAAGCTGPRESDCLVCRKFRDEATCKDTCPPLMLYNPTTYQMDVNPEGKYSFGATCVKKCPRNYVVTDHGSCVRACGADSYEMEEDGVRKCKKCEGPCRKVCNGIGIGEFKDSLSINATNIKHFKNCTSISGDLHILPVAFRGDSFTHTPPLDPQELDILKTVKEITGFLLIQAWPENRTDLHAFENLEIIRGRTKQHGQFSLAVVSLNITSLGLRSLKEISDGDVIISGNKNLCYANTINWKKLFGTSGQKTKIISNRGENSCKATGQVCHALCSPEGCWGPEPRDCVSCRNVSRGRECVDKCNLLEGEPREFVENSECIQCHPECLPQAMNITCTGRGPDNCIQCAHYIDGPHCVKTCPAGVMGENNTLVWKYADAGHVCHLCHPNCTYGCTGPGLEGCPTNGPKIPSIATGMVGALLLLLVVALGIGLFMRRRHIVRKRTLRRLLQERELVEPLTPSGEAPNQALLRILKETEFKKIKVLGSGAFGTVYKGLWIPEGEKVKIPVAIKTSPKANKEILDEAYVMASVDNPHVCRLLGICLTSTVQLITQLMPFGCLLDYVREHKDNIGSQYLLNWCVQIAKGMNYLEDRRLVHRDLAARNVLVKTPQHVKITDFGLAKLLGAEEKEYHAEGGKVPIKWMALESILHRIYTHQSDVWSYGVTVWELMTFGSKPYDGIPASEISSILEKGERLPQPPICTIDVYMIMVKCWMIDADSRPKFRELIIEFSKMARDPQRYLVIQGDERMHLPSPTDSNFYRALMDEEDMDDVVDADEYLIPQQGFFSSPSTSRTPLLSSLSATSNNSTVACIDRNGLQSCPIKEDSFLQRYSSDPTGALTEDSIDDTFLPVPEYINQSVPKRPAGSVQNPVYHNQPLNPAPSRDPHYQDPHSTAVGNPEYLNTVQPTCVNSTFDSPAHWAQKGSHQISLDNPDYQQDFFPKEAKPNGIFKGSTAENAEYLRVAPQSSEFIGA

T1 sequence (P00533 25-1210 L858R limits assumed): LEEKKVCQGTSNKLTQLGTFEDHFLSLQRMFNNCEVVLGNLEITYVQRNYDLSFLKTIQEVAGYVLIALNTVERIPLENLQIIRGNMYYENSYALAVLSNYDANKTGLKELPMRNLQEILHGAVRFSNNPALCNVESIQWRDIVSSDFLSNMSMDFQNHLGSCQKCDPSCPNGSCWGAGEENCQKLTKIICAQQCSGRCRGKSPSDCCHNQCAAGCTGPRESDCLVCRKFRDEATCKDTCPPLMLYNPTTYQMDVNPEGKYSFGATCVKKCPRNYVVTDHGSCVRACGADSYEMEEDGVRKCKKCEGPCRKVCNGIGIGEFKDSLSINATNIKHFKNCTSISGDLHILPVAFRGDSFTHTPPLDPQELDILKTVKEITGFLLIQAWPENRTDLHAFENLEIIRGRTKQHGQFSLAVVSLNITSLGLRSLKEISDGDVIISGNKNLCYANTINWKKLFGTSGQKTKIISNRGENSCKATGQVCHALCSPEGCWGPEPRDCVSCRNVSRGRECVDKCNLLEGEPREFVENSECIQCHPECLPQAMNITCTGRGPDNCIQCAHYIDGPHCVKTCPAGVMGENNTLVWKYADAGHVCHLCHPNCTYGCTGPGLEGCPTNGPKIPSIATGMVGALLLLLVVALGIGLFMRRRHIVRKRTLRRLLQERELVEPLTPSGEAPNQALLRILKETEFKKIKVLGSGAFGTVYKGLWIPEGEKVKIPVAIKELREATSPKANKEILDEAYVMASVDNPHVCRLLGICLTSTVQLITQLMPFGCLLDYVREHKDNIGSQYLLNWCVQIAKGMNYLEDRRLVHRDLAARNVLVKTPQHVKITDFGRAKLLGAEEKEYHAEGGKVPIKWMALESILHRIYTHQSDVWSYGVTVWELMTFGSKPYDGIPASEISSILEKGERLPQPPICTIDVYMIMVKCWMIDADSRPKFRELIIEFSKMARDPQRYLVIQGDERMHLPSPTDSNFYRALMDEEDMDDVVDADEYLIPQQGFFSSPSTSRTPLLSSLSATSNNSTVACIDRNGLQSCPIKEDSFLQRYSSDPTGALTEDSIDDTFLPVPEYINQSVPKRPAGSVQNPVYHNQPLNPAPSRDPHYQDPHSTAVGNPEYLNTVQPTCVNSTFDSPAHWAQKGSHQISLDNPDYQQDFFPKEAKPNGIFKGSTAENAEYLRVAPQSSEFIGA
Sequence of Receptor tyrosine-protein kinase erbB-2 (P04626 whole entry): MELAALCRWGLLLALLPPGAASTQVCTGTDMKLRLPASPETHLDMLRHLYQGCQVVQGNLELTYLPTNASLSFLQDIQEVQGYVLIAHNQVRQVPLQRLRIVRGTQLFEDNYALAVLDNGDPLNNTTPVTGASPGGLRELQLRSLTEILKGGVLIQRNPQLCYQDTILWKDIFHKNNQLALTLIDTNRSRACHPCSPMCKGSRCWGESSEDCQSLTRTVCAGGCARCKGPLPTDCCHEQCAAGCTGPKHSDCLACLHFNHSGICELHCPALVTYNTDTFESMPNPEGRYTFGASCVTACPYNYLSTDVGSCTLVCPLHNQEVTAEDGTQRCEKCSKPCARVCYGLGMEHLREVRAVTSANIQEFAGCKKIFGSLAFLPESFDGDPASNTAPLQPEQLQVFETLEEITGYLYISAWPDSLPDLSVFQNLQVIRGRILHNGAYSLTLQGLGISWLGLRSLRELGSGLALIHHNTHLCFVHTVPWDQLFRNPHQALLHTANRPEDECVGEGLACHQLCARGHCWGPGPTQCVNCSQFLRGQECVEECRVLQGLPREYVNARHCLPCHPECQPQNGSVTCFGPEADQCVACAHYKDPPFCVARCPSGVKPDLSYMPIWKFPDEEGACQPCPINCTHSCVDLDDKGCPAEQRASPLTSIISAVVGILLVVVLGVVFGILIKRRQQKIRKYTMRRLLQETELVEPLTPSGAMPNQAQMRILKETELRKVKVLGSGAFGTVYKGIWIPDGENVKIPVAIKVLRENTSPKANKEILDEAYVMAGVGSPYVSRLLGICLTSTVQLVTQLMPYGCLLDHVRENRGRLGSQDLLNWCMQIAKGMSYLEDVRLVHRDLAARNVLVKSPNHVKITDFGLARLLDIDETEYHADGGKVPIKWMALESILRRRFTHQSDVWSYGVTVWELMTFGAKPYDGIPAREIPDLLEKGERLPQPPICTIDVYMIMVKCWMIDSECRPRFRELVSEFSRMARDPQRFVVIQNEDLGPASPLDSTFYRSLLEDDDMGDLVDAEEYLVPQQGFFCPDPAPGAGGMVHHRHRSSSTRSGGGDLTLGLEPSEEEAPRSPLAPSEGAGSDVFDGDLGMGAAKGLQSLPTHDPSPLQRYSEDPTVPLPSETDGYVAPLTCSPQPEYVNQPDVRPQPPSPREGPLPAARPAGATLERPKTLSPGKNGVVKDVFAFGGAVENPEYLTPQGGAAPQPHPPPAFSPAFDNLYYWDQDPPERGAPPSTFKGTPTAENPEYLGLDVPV
Sequence of Cytochrome P450 2C9 (P11712 whole entry): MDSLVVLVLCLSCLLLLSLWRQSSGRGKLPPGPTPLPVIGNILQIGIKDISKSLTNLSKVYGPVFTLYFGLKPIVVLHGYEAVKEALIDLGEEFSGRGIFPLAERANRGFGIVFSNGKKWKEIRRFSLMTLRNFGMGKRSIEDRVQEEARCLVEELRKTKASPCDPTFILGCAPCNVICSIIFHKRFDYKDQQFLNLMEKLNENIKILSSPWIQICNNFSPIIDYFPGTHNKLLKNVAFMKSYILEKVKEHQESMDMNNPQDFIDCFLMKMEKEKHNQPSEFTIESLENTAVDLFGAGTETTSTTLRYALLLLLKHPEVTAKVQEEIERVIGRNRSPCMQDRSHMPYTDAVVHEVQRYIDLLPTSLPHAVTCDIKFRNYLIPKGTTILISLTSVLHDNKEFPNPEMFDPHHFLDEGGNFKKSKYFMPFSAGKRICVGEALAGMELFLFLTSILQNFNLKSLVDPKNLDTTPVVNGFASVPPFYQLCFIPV
Sequence of Cytochrome P450 2C19 (P33261 whole entry): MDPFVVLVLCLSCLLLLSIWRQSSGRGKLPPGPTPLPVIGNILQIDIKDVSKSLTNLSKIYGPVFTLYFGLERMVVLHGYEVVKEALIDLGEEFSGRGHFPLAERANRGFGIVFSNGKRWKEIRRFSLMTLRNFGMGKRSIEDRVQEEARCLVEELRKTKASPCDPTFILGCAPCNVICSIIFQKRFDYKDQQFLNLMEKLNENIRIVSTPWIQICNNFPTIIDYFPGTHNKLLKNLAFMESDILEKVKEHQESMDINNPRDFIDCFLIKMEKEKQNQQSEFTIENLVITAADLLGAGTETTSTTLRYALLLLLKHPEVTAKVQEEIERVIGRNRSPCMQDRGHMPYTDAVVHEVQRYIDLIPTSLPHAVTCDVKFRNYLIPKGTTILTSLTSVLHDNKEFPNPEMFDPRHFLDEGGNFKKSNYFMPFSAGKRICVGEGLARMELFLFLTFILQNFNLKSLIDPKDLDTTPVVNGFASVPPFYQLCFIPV

Which Kd [1] does the source give for CCOc1cc2ncc(C#N)c(Nc3ccc(OCc4cccc(F)c4)c(Cl)c3)c2cc1NC(=O)CC1CCSS1 (centres undefined) here?
The Kd was 10000 nM.

What about the IC50 [2] of the same molecule?
The IC50 was 120 nM.

What about the IC50 [3] of the same molecule?
Its IC50 is 10.9 to 11 nM.

What about the GI50 (NCI-H322M [4]) of the same molecule?
Its GI50 is 600 nM.

What about the half-life [5] of the same molecule?
Its half-life is 0.955 h.

What about the half-life [6] of the same molecule?
Its half-life is 0.893 h.

And the IC50 (Cytochrome P450 2C19)?
Its IC50 is over 50000 nM.

What about the GI50 (MOLT-4 [7]) of the same molecule?
The GI50 was 160 nM.

What about the Kd [8] of the same molecule?
The Kd was 9.6 nM.

And the inhibition [9]?
The inhibition was 20%.

And the Kd [10]?
Its Kd is 9.6 nM.

What about the TI (CCRF-CEM) of the same molecule?
Its TI is over 166.

And the CC50 (A549 [11])?
Its CC50 is 3400 nM.

What about the IC50 (Cytochrome P450 2D6) of the same molecule?
Its IC50 is over 50000 nM.

And the TI (MOLT-4 [12])?
The TI was over 156.

What about the IC50 (Cytochrome P450 3A4) of the same molecule?
The IC50 was over 50000 nM.

What about the GI50 (NCI-H460 [13]) of the same molecule?
The GI50 was 470 nM.

And the CC50 (NCI-H460 [14])?
The CC50 was 1950 nM.

What about the inhibition [15] of the same molecule?
The inhibition was 0%.

And the Kd [16]?
Its Kd is 7.9 nM.

What about the IC50 [17] of the same molecule?
Its IC50 is 160 nM.

And the Kd [18]?
Its Kd is 12 nM.

What about the TI (A549 [19]) of the same molecule?
Its TI is 6.2.

And the IC50 (Cytochrome P450 2C9)?
The IC50 was over 50000 nM.

What about the CC50 (MOLT-4 [20]) of the same molecule?
The CC50 was over 25000 nM.

What about the inhibition [21] of the same molecule?
The inhibition was 10%.

What about the Kd [22] of the same molecule?
Its Kd is 13 nM.

And the CC50 (NCI-H322M [23])?
The CC50 was over 25000 nM.

What about the IC50 (Cytochrome P450 2B6) of the same molecule?
The IC50 was over 50000 nM.

And the IC50 (Cytochrome P450 2C8)?
Its IC50 is over 50000 nM.

What about the half-life [24] of the same molecule?
The half-life was 1.43 h.

What about the half-life [25] of the same molecule?
Its half-life is over 1 h.

What about the half-life [26] of the same molecule?
Its half-life is 1 h.

And the Kd [27]?
Its Kd is 48 nM.
